Assay [1] in a line: Inhibition of c-AMP dependent protein kinase A (PKA) in bovine heart. In short, it runs like this: (§1)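 Kinase assay on PKA isolated from bovine heart, run by a method described earlier. Each data point was done in triplicate. IC50 values are the mean of at least two independent assays.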
The target in assay [2] is Protein kinase C (PKC). As to the kind of experiment: Inhibition of protein kinase C (PKC) in rat brain. It is filed as tissue-based. Put shortly: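 PKC from rat brain was assayed by a method described earlier. Each data point was done in triplicate. IC50 is the mean of at least two independent determinations.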
A short description of assay [3]: Inhibition of protein kinase A (PKA) in bovine heart. In short, it runs like this:
as §1

Molecules are shown by their SMILES.

This is an account of results in ChEMBL document CHEMBL1126323, “Inhibitors of protein kinase C. 2. Substituted bisindolylmaleimides with improved potency and selectivity” (J Med Chem, 1992).

In the case of `Cn1cc(C2=C(c3cn(CCCN)c4ccccc34)C(=O)NC2=O)c2ccccc21`, the IC50 in assay [1] came out at 5.2 µM; in assay [2], 0.075 µM.
As to `Cn1cc(C2=C(c3cn(CCC/N=C(\N)N[N+](=O)[O-])c4ccccc34)C(=O)NC2=O)c2ccccc21`, the IC50 in assay [3] was 4.9 µM; in assay [2] it was 0.026 µM.
`Cn1cc(C2=C(c3cn(CCCO)c4ccccc34)C(=O)NC2=O)c2ccccc21`: the results for the 50% inhibitory concentration (IC50) in assay [1] and in assay [2] were 14.2 µM and 0.13 µM, respectively.
For `Cn1cc(C2=C(c3cn(CCCCO)c4ccccc34)C(=O)NC2=O)c2ccccc21`, in that order: 18.4 µM and 0.17 µM.
Taken in the same sequence, the figures for `Cn1cc(C2=C(c3cn(CCN)c4ccccc34)C(=O)NC2=O)c2ccccc21` were 8.9 µM and 0.064 µM.
With `Cn1cc(C2=C(c3cn(CCO)c4ccccc34)C(=O)NC2=O)c2ccccc21`, the IC50 is 22.1 µM in assay [1] and 0.34 µM in assay [2].
On to `Cn1cc(C2=C(c3cn(CCCCN)c4ccccc34)C(=O)NC2=O)c2ccccc21`, for which the 50% inhibitory concentration (IC50) was 9.3 µM in assay [1] and 0.055 µM in assay [2].
In the case of `CN(C)CCCn1cc(C2=C(c3cn(C)c4ccccc34)C(=O)NC2=O)c2ccccc21`, the half-inhibitory concentration (IC50) amounted to 25.6 µM in assay [1] and 0.045 µM in assay [2].
In the case of `Cn1cc(C2=C(c3cn(CCCCCO)c4ccccc34)C(=O)NC2=O)c2ccccc21`, the IC50 in assay [1] is 21.3 µM; in assay [2], 0.28 µM.
For `CNCCCn1cc(C2=C(c3cn(C)c4ccccc34)C(=O)NC2=O)c2ccccc21`, in that order: 11.9 µM and 0.035 µM.
For the compound `Cn1cc(C2=C(c3cn(CCSC(=N)N)c4ccccc34)C(=O)NC2=O)c2ccccc21`, the half-maximal inhibitory concentration (IC50) worked out at 12.1 µM in assay [3] and 0.041 µM in assay [2].
As to `Cn1cc(C2=C(c3cn(CCCCCN)c4ccccc34)C(=O)NC2=O)c2ccccc21`, the IC50 worked out at 10.4 µM in assay [1] and 0.076 µM in assay [2].
For `Cn1cc(C2=C(c3cn(CCCCC(=N)N)c4ccccc34)C(=O)NC2=O)c2ccccc21`, in that order: 7.4 µM and 0.031 µM.
For the compound `Cn1cc(C2=C(c3cn(CCCCCSC(=N)N)c4ccccc34)C(=O)NC2=O)c2ccccc21`, the IC50 in assay [3] is 4.6 µM; in assay [2], 0.047 µM.
Turning to `Cn1cc(C2=C(c3cn(CCCN=C(N)N)c4ccccc34)C(=O)NC2=O)c2ccccc21`, the values for the IC50 in assay [1] and in assay [2] were 2.9 µM and 0.019 µM, respectively.
Take `Cn1cc(C2=C(c3cn(CCCSC(=N)N)c4ccccc34)C(=O)NC2=O)c2ccccc21` [BISINDOLYLMALEIMIDE IX]: the values for the IC50 in assay [3] and in assay [2] were 0.9 µM and 0.01 µM, respectively.
As for `Cn1cc(C2=C(c3cn(CCC[N+](C)(C)C)c4ccccc34)C(=O)NC2=O)c2ccccc21`, the values for the IC50 in assay [1] and in assay [2] were 64.5 µM and 0.093 µM, respectively.
As for `Cn1cc(C2=C(c3cn(CCCCSC(=N)N)c4ccccc34)C(=O)NC2=O)c2ccccc21`, the IC50 in assay [3] worked out at 2.7 µM; in assay [2], 0.028 µM.

In general, IC50 refers to the concentration that inhibits the measured activity by half. A lower IC50 goes with higher potency.
